Experimental data published in ChEMBL document CHEMBL1781961, “Synthesis and in vitro antibacterial activity of 7-(3-alkoxyimino-4-amino-4-methylpiperidin-1-yl) fluoroquinolone derivatives” (Eur J Med Chem, 2011).
≈ marks a conversion by molar mass, not a printed value.

Experiments:
[1] = test system: Pseudomonas aeruginosa; test: Antibacterial activity against 10^4 CFU Pseudomonas aeruginosa 09-32 after 18 hrs by CLSI agar dilution method; format: functional; settings: 09-32, 18 h
[2] = test system: Enterococcus faecalis; test: Antibacterial activity against 10^4 CFU Enterococcus faecalis 08-10 after 18 hrs by CLSI agar dilution method; format: functional; settings: 08-10, 18 h
[3] = test system: Enterococcus faecium; test: Antibacterial activity against 10^4 CFU Enterococcus faecium 08-2 after 18 hrs by CLSI agar dilution method; format: functional; settings: 08-2, 18 h
[4] = test system: Klebsiella pneumoniae; test: Antibacterial activity against 10^4 CFU Klebsiella pneumoniae 09-22 after 18 hrs by CLSI agar dilution method; format: functional; settings: 09-22, 18 h
[5] = test system: Escherichia coli; test: Antibacterial activity against 10^4 CFU Escherichia coli 08-21 after 18 hrs by CLSI agar dilution method; format: functional; settings: 08-21, 18 h
[6] = test system: Staphylococcus aureus; test: Antibacterial activity against 10^4 CFU Staphylococcus aureus ATCC 25923 after 18 hrs by CLSI agar dilution method; format: functional; settings: ATCC 25923, 18 h
[7] = Cytotoxicity against MDCK cells after 48 hrs by CPE assay; format: cell-based, Canis lupus familiaris; settings: dog
Outline: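 MDCK cells kept in Minimum Essential Medium with Earle's salt plus 10% fetal bovine serum at 37 °C, 5% CO₂. […] Medium then replaced by assay medium with or without compound. After 48 h exposure, viability read by CPE assay. CC₅₀ calculated by Reed–Muench analysis.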

[8] = test system: Staphylococcus epidermidis; test: Antibacterial activity against 10^4 CFU methicillin-sensitive Staphylococcus epidermidis 09-6 after 18 hrs by CLSI agar dilution method; format: functional; settings: 09-6, 18 h
[9] = test system: Klebsiella pneumoniae; test: Antibacterial activity against 10^4 CFU Klebsiella pneumoniae 09-23 after 18 hrs by CLSI agar dilution method; format: functional; settings: 09-23, 18 h
[10] = test system: Enterococcus faecium; test: Antibacterial activity against 10^4 CFU Enterococcus faecium 06-7 after 18 hrs by CLSI agar dilution method; format: functional; settings: 06-7, 18 h
[11] = test system: Pseudomonas aeruginosa; test: Antibacterial activity against 10^4 CFU Pseudomonas aeruginosa ATCC 27853 after 18 hrs by CLSI agar dilution method; format: functional; settings: ATCC 27853, 18 h
[12] = test system: Staphylococcus aureus; test: Antibacterial activity against 10^4 CFU methicillin-resistant Staphylococcus aureus 08-1 after 18 hrs by CLSI agar dilution method; format: functional; settings: 08-1, 18 h
[13] = test system: Escherichia coli; test: Antibacterial activity against 10^4 CFU Escherichia coli ATCC 25922 after 18 hrs by CLSI agar dilution method; format: functional; settings: ATCC 25922, 18 h
[14] = test system: Staphylococcus aureus; test: Antibacterial activity against 10^4 CFU methicillin-sensitive Staphylococcus aureus 08-1 after 18 hrs by CLSI agar dilution method; format: functional; settings: 08-1, 18 h
[15] = test system: Streptococcus pneumoniae; test: Antibacterial activity against 10^4 CFU Streptococcus pneumoniae 08-4 after 18 hrs by CLSI agar dilution method; format: functional; settings: 08-4, 18 h
[16] = test system: Enterococcus faecalis; test: Antibacterial activity against 10^4 CFU Enterococcus faecalis 08-12 after 18 hrs by CLSI agar dilution method; format: functional; settings: 08-12, 18 h
[17] = test system: Staphylococcus epidermidis; test: Antibacterial activity against 10^4 CFU methicillin-resistant Staphylococcus epidermidis 09-2 after 18 hrs by CLSI agar dilution method; format: functional; settings: 09-2, 18 h

For `CCO/N=C1\CN(c2nc3c(cc2F)c(=O)c(C(=O)O)cn3C2CC2)CCC1(C)N` (centres undefined), the MIC [1] was 2 µg/mL (≈ 4.79 µM), the MIC [2] was > 128 µg/mL and the MIC [3] was > 128 µg/mL. For the same molecule, the MIC [4] was > 128 µg/mL, the MIC [5] was > 128 µg/mL and the MIC [6] was 0.125 µg/mL (≈ 0.299 µM). The CC50 at 48 h [7] was 300 µM, the MIC [8] was 0.25 µg/mL (≈ 0.599 µM) and the MIC [9] was > 128 µg/mL. The MIC [10] was > 128 µg/mL, the MIC [11] was 8 µg/mL (≈ 19.2 µM) and the MIC [12] was 0.25 µg/mL (≈ 0.599 µM). The MIC [13] was 128 µg/mL (≈ 307 µM), the MIC [14] was 0.25 µg/mL (≈ 0.599 µM) and the MIC [15] was 0.25 µg/mL (≈ 0.599 µM). For the same molecule, the MIC [16] was > 128 µg/mL and the MIC [17] was 0.25 µg/mL (≈ 0.599 µM).
With `CCO/N=C1\CN(c2c(F)cc3c(=O)c(C(=O)O)cn(C4CC4)c3c2F)CCC1(C)N` (centres undefined) the MIC [1] was 4 µg/mL (≈ 9.21 µM), the MIC [2] was 4 µg/mL (≈ 9.21 µM) and the MIC [3] was > 128 µg/mL. For the same molecule, the MIC [4] was 4 µg/mL (≈ 9.21 µM), the MIC [5] was > 128 µg/mL and the MIC [6] was 0.5 µg/mL (≈ 1.15 µM). The CC50 at 48 h [7] was 288 µM, the MIC [8] was 0.5 µg/mL (≈ 1.15 µM) and the MIC [9] was > 128 µg/mL. For the same molecule, the MIC [10] was > 128 µg/mL, the MIC [11] was 8 µg/mL (≈ 18.4 µM) and the MIC [12] was 0.5 µg/mL (≈ 1.15 µM). It also gave an MIC [13] of 128 µg/mL (≈ 295 µM), an MIC [14] of 0.5 µg/mL (≈ 1.15 µM) and an MIC [15] of 4 µg/mL (≈ 9.21 µM). The MIC [16] was > 128 µg/mL and the MIC [17] was 0.5 µg/mL (≈ 1.15 µM).
Work on `CO/N=C1\CN(c2nc3c(cc2F)c(=O)c(C(=O)O)cn3C2CC2)CC1CN` (centres undefined) [GEMIFLOXACIN] yielded an MIC [1] of 0.25 µg/mL (≈ 0.642 µM), an MIC [2] of 16 µg/mL (≈ 41.1 µM) and an MIC [3] of 2 µg/mL (≈ 5.14 µM). The MIC [4] was 8 µg/mL (≈ 20.5 µM), the MIC [5] was 16 µg/mL (≈ 41.1 µM) and the MIC [6] was 0.125 µg/mL (≈ 0.321 µM). For the same molecule, the CC50 at 48 h [7] was 321 µM, the MIC [8] was 0.25 µg/mL (≈ 0.642 µM) and the MIC [9] was 8 µg/mL (≈ 20.5 µM). For the same molecule, the MIC [10] was 16 µg/mL (≈ 41.1 µM), the MIC [11] was 2 µg/mL (≈ 5.14 µM) and the MIC [12] was 0.25 µg/mL (≈ 0.642 µM). The MIC [13] was 4 µg/mL (≈ 10.3 µM), the MIC [14] was 0.06 µg/mL (≈ 0.154 µM) and the MIC [15] was 0.25 µg/mL (≈ 0.642 µM). It also gave an MIC [16] of 16 µg/mL (≈ 41.1 µM) and an MIC [17] of 0.125 µg/mL (≈ 0.321 µM).
For `CCO/N=C1\CN(c2c(F)cc3c(=O)c(C(=O)O)cn4c3c2OC[C@@H]4C)CCC1(C)N` (some centres undefined), the MIC [1] was 64 µg/mL (≈ 148 µM), the MIC [2] was 32 µg/mL (≈ 74 µM) and the MIC [3] was 32 µg/mL (≈ 74 µM). The MIC [4] was 64 µg/mL (≈ 148 µM), the MIC [5] was 64 µg/mL (≈ 148 µM) and the MIC [6] was 0.25 µg/mL (≈ 0.578 µM). The CC50 at 48 h [7] was 1160 µM, the MIC [8] was 0.25 µg/mL (≈ 0.578 µM) and the MIC [9] was 2 µg/mL (≈ 4.62 µM). For the same molecule, the MIC [10] was > 128 µg/mL, the MIC [11] was 4 µg/mL (≈ 9.25 µM) and the MIC [12] was 0.25 µg/mL (≈ 0.578 µM). For the same molecule, the MIC [13] was 32 µg/mL (≈ 74 µM), the MIC [14] was 0.25 µg/mL (≈ 0.578 µM) and the MIC [15] was 2 µg/mL (≈ 4.62 µM). For the same molecule, the MIC [16] was 64 µg/mL (≈ 148 µM) and the MIC [17] was 0.25 µg/mL (≈ 0.578 µM).
With `CO/N=C1\CN(c2nc3c(cc2F)c(=O)c(C(=O)O)cn3-c2ccc(F)cc2F)CCC1(C)N` (centres undefined) the MIC [1] was 0.25 µg/mL (≈ 0.526 µM), the MIC [2] was 64 µg/mL (≈ 135 µM) and the MIC [3] was > 128 µg/mL. For the same molecule, the MIC [4] was 64 µg/mL (≈ 135 µM), the MIC [5] was > 128 µg/mL and the MIC [6] was 0.25 µg/mL (≈ 0.526 µM). The CC50 at 48 h [7] was 93 µM, the MIC [8] was 0.25 µg/mL (≈ 0.526 µM) and the MIC [9] was 64 µg/mL (≈ 135 µM). For the same molecule, the MIC [10] was > 128 µg/mL, the MIC [11] was 4 µg/mL (≈ 8.41 µM) and the MIC [12] was 0.25 µg/mL (≈ 0.526 µM). It also gave an MIC [13] of 16 µg/mL (≈ 33.7 µM), an MIC [14] of 0.25 µg/mL (≈ 0.526 µM) and an MIC [15] of 1 µg/mL (≈ 2.1 µM). For the same molecule, the MIC [16] was 64 µg/mL (≈ 135 µM) and the MIC [17] was 0.25 µg/mL (≈ 0.526 µM).
`C[C@H]1COc2c(N3CCN(C)CC3)c(F)cc3c(=O)c(C(=O)O)cn1c23.C[C@H]1COc2c(N3CCN(C)CC3)c(F)cc3c(=O)c(C(=O)O)cn1c23.O` [LEVOFLOXACIN] gave an MIC [1] of 16 µg/mL, an MIC [2] of 8 µg/mL and an MIC [3] of 4 µg/mL. It also gave an MIC [4] of 16 µg/mL, an MIC [5] of 16 µg/mL and an MIC [6] of 0.25 µg/mL. It also gave an MIC [8] of 4 µg/mL, an MIC [9] of 16 µg/mL and an MIC [10] of 16 µg/mL. For the same molecule, the MIC [12] was 0.125 µg/mL, the MIC [13] was 2 µg/mL and the MIC [14] was 0.125 µg/mL. For the same molecule, the MIC [16] was 8 µg/mL and the MIC [17] was 0.25 µg/mL.
In the case of `CCO/N=C1\CN(c2c(F)cc3c(=O)c(C(=O)O)cn(C4CC4)c3c2OC)CCC1(C)N` (centres undefined), the MIC [1] is reported as 0.5 µg/mL (≈ 1.12 µM), the MIC [2] is reported as 1 µg/mL (≈ 2.24 µM) and the MIC [3] is reported as 64 µg/mL (≈ 143 µM). The MIC [4] was 1 µg/mL (≈ 2.24 µM), the MIC [5] was > 128 µg/mL and the MIC [6] was 0.25 µg/mL (≈ 0.56 µM). For the same molecule, the CC50 at 48 h [7] was 280 µM, the MIC [8] was 0.25 µg/mL (≈ 0.56 µM) and the MIC [9] was > 128 µg/mL. For the same molecule, the MIC [10] was 128 µg/mL (≈ 287 µM), the MIC [11] was 4 µg/mL (≈ 8.96 µM) and the MIC [12] was 0.25 µg/mL (≈ 0.56 µM). For the same molecule, the MIC [13] was 128 µg/mL (≈ 287 µM), the MIC [14] was 0.25 µg/mL (≈ 0.56 µM) and the MIC [15] was 0.25 µg/mL (≈ 0.56 µM). The MIC [16] was 128 µg/mL (≈ 287 µM) and the MIC [17] was 0.25 µg/mL (≈ 0.56 µM).
Work on `COc1c(N2C[C@@H]3CCCN[C@@H]3C2)c(F)cc2c(=O)c(C(=O)O)cn(C3CC3)c12` [MOXIFLOXACIN] yielded a CC50 at 48 h [7] of 161 µM.
For `CO/N=C1\CN(c2c(F)cc3c(=O)c(C(=O)O)cn(CCF)c3c2F)CCC1(C)N` (centres undefined), the MIC [1] was 0.5 µg/mL (≈ 1.17 µM), the MIC [2] was 128 µg/mL (≈ 300 µM) and the MIC [3] was 32 µg/mL (≈ 75 µM). The MIC [4] was 16 µg/mL (≈ 37.5 µM), the MIC [5] was 32 µg/mL (≈ 75 µM) and the MIC [6] was 0.125 µg/mL (≈ 0.293 µM). The CC50 at 48 h [7] was 36.6 µM, the MIC [8] was 0.25 µg/mL (≈ 0.586 µM) and the MIC [9] was 32 µg/mL (≈ 75 µM). It also gave an MIC [10] of 128 µg/mL (≈ 300 µM), an MIC [11] of 2 µg/mL (≈ 4.69 µM) and an MIC [12] of 0.25 µg/mL (≈ 0.586 µM). It also gave an MIC [13] of 32 µg/mL (≈ 75 µM), an MIC [14] of 0.25 µg/mL (≈ 0.586 µM) and an MIC [15] of 2 µg/mL (≈ 4.69 µM). It also gave an MIC [16] of 32 µg/mL (≈ 75 µM) and an MIC [17] of 0.25 µg/mL (≈ 0.586 µM).
